In data set [1] the test system is Staphylococcus aureus. The data set is described as follows: Antibacterial activity against Staphylococcus aureus ATCC 13709 after 24 hrs by microdilution method. In kind it is functional. The following applies: ATCC 13709, 24 h. An outline of the steps:
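Broth microdilution MIC per CLSI M7-A7 against S. aureus ATCC 13709.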

For the next data set, the system named is Bone. The data set is described as follows: Binding affinity to bone assessed as drug level bound to cattle bone meal powder by fluorescence assay. It is filed as tissue-based. The arrangement: concentration or dose not given beside the values. The settings on record: Bos taurus; Bone element. An outline of the steps: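 Drug or prodrug was suspended with bone meal powder in PBS and held 1 h at 37 °C to bind, then centrifuged. The pellet was washed three times with PBS, and all supernatants were read by fluorescence (ex/em 280/465 nm). Bound fraction was taken as […] prodrug relative to total input.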

The subject of data set [2] is Serum. In words: Stability in 50% human serum assessed as amount of parent drug released from cattle bone meal powder over 24 hrs. It is filed as ADME, cell-free. In short, it runs like this: (§1)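 Washed bone-powder-bound prodrug was resuspended in PBS or 50% (v/v in PBS) human or rat serum and kept 24 h at 37 °C. The supernatant was extracted with 5 volumes of methanol, centrifuged, dried, redissolved in PBS and read by fluorescence. Release was derived from the difference between bound prodrug and regenerated drug. Identity was checked by CLSI MIC.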

Data set [3] has as its system Serum. In words: Stability in 50% rat serum assessed as amount of parent drug released from cattle bone meal powder over 24 hrs. In kind it is ADME, cell-free. In short, it runs like this:
as §1

Data set [4] in a line: Stability in phosphate buffer saline assessed as amount of parent drug released from cattle bone meal powder over 24 hrs. It is filed as ADME. An outline of the steps:
as §1

Data set [5] has as its system Staphylococcus aureus. The data set is described as follows: Protective effect against Staphylococcus aureus ATCC 13709-induced bone infection in CD rat at 17.3 mg/kg, iv administered as single dose 2 days before bacterial challenge. It is filed as functional, organism-based. The arrangement: dose 17.3 mg/kg. An outline of the steps:
(§2)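 Female CD rats (57–70 days, n = 5/group) received a single IV bolus in 0.9% saline before infection. Under isoflurane, tibiae were injected with 0.05 ml 5% sodium morrhuate, then S. aureus ATCC 13709 (ca. 5 × 10⁵ CFU/rat). At 24 h, tibiae were milled and cultured quantitatively. Read-out was log CFU/g bone (mean, SD; detection limit 2 log), compared by Dunnett or Kruskal–Wallis.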

For data set [6], the system named is Staphylococcus aureus. The data set is described as follows: Protective effect against Staphylococcus aureus ATCC 13709-induced bone infection in CD rat at 15.8 mg/kg, iv administered as single dose 2 days before bacterial challenge. In kind it is functional, organism-based. Also on record: dose 15.8 mg/kg. An outline of the steps:
as §2

Data set [7] has as its system Staphylococcus aureus. In words: Protective effect against Staphylococcus aureus ATCC 13709-induced bone infection in CD rat at 10 mg/kg, iv administered as single dose.
The test system of data set [8] is Staphylococcus aureus. The data set is described as follows: Protective effect against Staphylococcus aureus ATCC 13709-induced bone infection in CD rat at 10 mg/kg, iv administered as single dose 2 days before bacterial challenge. It is filed as functional, organism-based. Also on record: dose 10 mg/kg. In short, it runs like this:
as §2

Data set [9] has as its system Staphylococcus aureus. The data set is described as follows: Protective effect against Staphylococcus aureus ATCC 13709-induced bone infection in CD rat at 10 mg/kg, iv administered as single dose 24 hrs after bacterial challenge. In kind it is functional, organism-based. The arrangement: dose 10 mg/kg.

≈ marks a conversion by molar mass, not a printed value. Calls of active or inactive are those of the source. Some results are limits rather than exact numbers.

Turning to `COc1c(N2CCNC(C)C2)c(F)cc2c(=O)c(C(=O)OCC(=O)NCCCC[C@@H](NC(=O)COC(=O)c3cn(C4CC4)c4c(OC)c(N5CCNC(C)C5)c(F)cc4c3=O)C(=O)NC(P(=O)(O)O)P(=O)(O)O)cn(C3CC3)c12` (some centres undefined), the minimum inhibitory concentration (MIC) – broadly, the smallest concentration in the dilution series that meets the test's criterion for growth inhibition – with Staphylococcus aureus [1] is more than 4 µg/mL. In addition, the Activity came to 92.8% with Bone, 0.4% with Serum [2], 0.4% in the data set on Serum [3] and 0.2% in data set [4].
`COc1c(N2C[C@@H]3CCCN[C@@H]3C2)c(F)cc2c(=O)c(C(=O)OCC(=O)Nc3ccc(CC(P(=O)(O)O)P(=O)(O)O)cc3)cn(C3CC3)c12`: the MIC in the data set with Staphylococcus aureus [1] is more than 4 µg/mL. Further, the Activity in the data set with Bone was 97.2%; in the data set with Serum [2], 1.2%; in the data set on Serum [3] it was 1.3%; in data set [4] it was 0.6%.
In the data set with Staphylococcus aureus [1], `COc1c(N2CCNC(C)C2)c(F)cc2c(=O)c(C(=O)OCC(=O)NC(P(=O)(O)O)P(=O)(O)O)cn(C3CC3)c12` (centres undefined) displayed an MIC of more than 4 µg/mL. The Activity in the data set with Bone stood at 91%; in the data set on Serum [2] it was 1.6%; with Serum [3], 1.3%; in data set [4], 2.7%. Moreover, the result in the data set with Staphylococcus aureus [5] was Active.
In the case of `COc1c(N2C[C@@H]3CCCN[C@@H]3C2)c(F)cc2c(=O)c(C(=O)SCCCC(P(=O)(O)O)P(=O)(O)O)cn(C3CC3)c12`, in the data set on Staphylococcus aureus [1], the MIC is more than 4 µg/mL. The Activity with Bone was 99.9%; with Serum [2] it was 0.1%; with Serum [3] it was 0.1%; in [4], 0.04%.
In the data set with Staphylococcus aureus [1], `COc1c(N2C[C@@H]3CCCN[C@@H]3C2)c(F)cc2c(=O)c(C(=O)OCCCCC(P(=O)(O)O)P(=O)(O)O)cn(C3CC3)c12` had an MIC of more than 4 µg/mL. For the same compound, the figures for the Activity (with Bone; in data set [4]) were 92.7% and 0.01%, respectively.
Consider `COc1c(N2CCNC(C)C2)c(F)cc2c(=O)c(C(=O)OCC(=O)N(C)C(P(=O)(O)O)P(=O)(O)O)cn(C3CC3)c12` (centres undefined), for which the minimum inhibitory concentration (MIC) in the data set with Staphylococcus aureus [1] is more than 4 µg/mL. For the same compound, the Activity came out at 90.4% in the data set on Bone, 0.6% with Serum [2], 0.9% in the data set with Serum [3] and 1.1% in data set [4].
`COc1c(N2C[C@@H]3CCCN[C@@H]3C2)c(F)cc2c(=O)c(C(=O)OCC(=O)NC(P(=O)(O)O)P(=O)(O)O)cn(C3CC3)c12`: the MIC in the data set with Staphylococcus aureus [1] is more than 4 µg/mL. The Activity in the data set with Bone is 98.7%; in the data set on Serum [2], 1.4%; with Serum [3] it was 1.4%; in [4], 1.2%. In addition, in the data set on Staphylococcus aureus [6], the result was Active.
The compound `COc1c(N2CCNC(C)C2)c(F)cc2c(=O)c(C(=O)O)cn(C3CC3)c12` (centres undefined) [GATIFLOXACIN] registered an MIC in the data set on Staphylococcus aureus [1] of 0.06 µg/mL (≈ 0.16 µM). Besides, the result with Staphylococcus aureus [7] and with Staphylococcus aureus [8] was inactive.
Turning to `COc1c(N2CCNC(C)C2)c(F)cc2c(=O)c(C(=O)Oc3ccc(C(P(=O)(O)O)P(=O)(O)O)cc3)cn(C3CC3)c12` (centres undefined), the MIC against Staphylococcus aureus [1] was more than 4 µg/mL. Moreover, the Activity in the data set with Bone worked out at 79.2%; in the data set with Serum [2], 0.1%; in the data set with Serum [3] it was 0.1%; in data set [4] it was 0.2%.
On to `COc1c(N2C[C@@H]3CCCN[C@@H]3C2)c(F)cc2c(=O)c(C(=O)OCCCC(P(=O)(O)O)P(=O)(O)O)cn(C3CC3)c12`, for which the MIC with Staphylococcus aureus [1] was more than 4 µg/mL. The Activity with Bone was 93.8%.
Compound `COc1c(N2CCNC(C)C2)c(F)cc2c(=O)c(C(=O)SCCCC(P(=O)(O)O)P(=O)(O)O)cn(C3CC3)c12` (centres undefined) came in with an MIC in the data set with Staphylococcus aureus [1] of more than 4 µg/mL. Further, the Activity was found to be 98.7% with Bone, 0.1% with Serum [2], 0.1% with Serum [3] and 0.1% in [4].
For `COc1c(N2C[C@@H]3CCCN[C@@H]3C2)c(F)cc2c(=O)c(C(=O)SCC(=O)NC(P(=O)(O)O)P(=O)(O)O)cn(C3CC3)c12`, the MIC in the data set with Staphylococcus aureus [1] was more than 4 µg/mL. The Activity in the data set with Bone is 99%; with Serum [2], 0.5%; in the data set with Serum [3], 0.4%; in [4], 0.3%.
In the same order, the values of `COc1c(N2CCNC(C)C2)c(F)cc2c(=O)c(C(=O)OCC(=O)Nc3ccc(CC(P(=O)(O)O)P(=O)(O)O)cc3)cn(C3CC3)c12` (centres undefined) are more than 4 µg/mL, 88.9%, 0.7%, 0.6% and 0.5%.
In the same order, the values of `COc1c(N2C[C@@H]3CCCN[C@@H]3C2)c(F)cc2c(=O)c(C(=O)OCC(=O)N(C)C(P(=O)(O)O)P(=O)(O)O)cn(C3CC3)c12` are more than 4 µg/mL, 97.3%, 0.8%, 0.7% and 0.3%.
The compound `COc1c(N2C[C@@H]3CCCN[C@@H]3C2)c(F)cc2c(=O)c(C(=O)O)cn(C3CC3)c12` [MOXIFLOXACIN] showed an MIC in the data set on Staphylococcus aureus [1] of 0.03 µg/mL (≈ 0.0747 µM). For the same compound, the result with Staphylococcus aureus [7], with Staphylococcus aureus [8] and in the data set with Staphylococcus aureus [9] was inactive.

The record behind these values is ChEMBL document CHEMBL1142457, “Bisphosphonated fluoroquinolone esters as osteotropic prodrugs for the prevention of osteomyelitis” (Bioorg Med Chem, 2008).
